The source of these data is ChEMBL document CHEMBL1146561, “New sesterterpene sulfates from the sponge Darwinella australensis” (J Nat Prod, 2003).

As a reminder, the IC50 is the concentration that inhibits the measured activity by half. A low value points to greater potency in that assay.

SMILES strings stand for the structures.

For one assay, the system named is Staphylococcus aureus. The assay can be described thus: Antimicrobial activity against Staphylococcus aureus at 25 ug by paper-disk method. It counts as functional. The following applies: read-out: IZ. The gist of the method:
(§1)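 Paper-disk diffusion assay with 25 μg of sample applied. Activity was read as the diameter of the inhibition zone in mm.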

The next assay has as its system Candida albicans. The assay can be described thus: Antimicrobial activity against Candida albicans at 25 ug by paper-disk method. The following applies: read-out: IZ. The class given is functional. In short, it runs like this: as §1
The next assay concerns Streptococcus sp. The assay is described as follows: Antimicrobial activity against Streptococcus sp. at 25 ug by paper-disk method. The following applies: read-out: IZ. It counts as functional. In short, it runs like this: as §1
The next assay relates to Bacillus subtilis. The assay is described as follows: Antimicrobial activity against Bacillus subtilis at 25 ug by paper-disk method. The class given is functional. The following applies: read-out: IZ. The gist of the method:
as §1

In the next assay the test system is Escherichia coli. The assay is described as follows: Antimicrobial activity against Escherichia coli at 25 ug by paper-disk method. It counts as functional. The following applies: read-out: IZ. In short, it runs like this: as §1
The next assay relates to K562. The assay is described as follows: Cytotoxicity against human K562 cells by MTT assay. It counts as functional. To be noted: read-out: LC50 (the source's name). In short, it runs like this:
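Human leukemia K562 line; viability by MTT method; activity expressed as LC50 in μg/mL.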

Assay [1] can be described thus: Inhibition of cell division in sea urchin fertilized egg. It counts as functional, Strongylocentrotus intermedius. The gist of the method: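 Fertilized eggs of the sea urchin Strongylocentrotus intermedius were scored for inhibition of cell division. IC50 is expressed in μg/mL.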

Regarding `C[C@H]1CC[C@H]2C(=CC(=O)CC2(C)C)[C@@]1(C)CCC(CCCc1ccoc1)COS(=O)(=O)[O-].[Na+]` (stereo not given in full) [HALISULPHATE 8], the zone of inhibition at 25 µg/disc in the assay with Staphylococcus aureus, in the assay on Candida albicans, in the assay on Streptococcus sp., in the assay on Bacillus subtilis and with Escherichia coli was less than 3 mm in each case. The CC50 in the assay on K562 was greater than 100 µg/mL.

In the case of `C[C@H]1CC[C@H]2C(=CCCC2(C)C)[C@@]1(C)CCC(CCCC1=CC(=O)OC1)COS(=O)(=O)[O-].[Na+]` (stereo not given in full) [HALISULPHATE 9], the zone of inhibition at 25 µg/disc in the assay on Staphylococcus aureus, with Candida albicans, with Streptococcus sp., in the assay on Bacillus subtilis and in the assay with Escherichia coli was less than 3 mm throughout. The IC50 in assay [1] came out at 50 µg/mL. Besides, in the assay with K562, the CC50 is greater than 100 µg/mL.

Turning to `COC1C=C(CCCC(CC[C@]2(C)C3=CCCC(C)(C)[C@H]3CC[C@@H]2C)COS(=O)(=O)[O-])C(=O)O1.[Na+]` (stereo not given in full) [HALISULPHATE 10], the zone of inhibition at 25 µg/disc in the assay on Staphylococcus aureus, in the assay on Candida albicans, in the assay on Streptococcus sp., in the assay on Bacillus subtilis and in the assay on Escherichia coli was less than 3 mm each time. Moreover, the 50% inhibitory concentration (IC50) in assay [1] stood at 35 µg/mL. Besides, the CC50 in the assay with K562 is greater than 100 µg/mL.
